Results on 23 compounds are retold here after paper PMC3049929 (Journal of medicinal chemistry, 2008).

The test system of assay [1] is P. falciparum 3D7 (chloroquine-sensitive). In kind it is cell-based. Conditions: Plasmodium falciparum, 3D7, Erythrocyte, 48 h, read-out: ED50 (nM) 3D7. In outline: (§1)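 Parasites cultured in type A+ human erythrocytes (2% hematocrit) in RPMI-1640 with 20% heat-inactivated type A+ human plasma, under 5% CO2/5% O2/90% N2. Test compound in DMSO added to culture at 0.5% parasitemia and 0.5% hematocrit. Incubated 37 °C for 48 h, then [8-3H]hypoxanthine (0.3 µCi) added for a further 24 h. Cells harvested to filter mats and counted by β-scintillation. Uninfected-erythrocyte background subtracted; DMSO-only wells taken as 100% growth. ED50 from linear regression of incorporation vs concentration.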

In assay [2] the test system is P. falciparum K1 (chloroquine-resistant, pyrimethamine-resistant). In kind it is cell-based. Conditions: Plasmodium falciparum, K1, Erythrocyte, 48 h, read-out: ED50 (nM) K1. In outline: as §1

In the case of `Cn1cnc(S(=O)(=O)N(Cc2ccccc2)[C@@H]2CCC[C@@H]2N(Cc2cncn2C)c2ccc(C#N)cc2)c1` (racemic) [6a, (±)-[N-Benzyl-N-{cis-2-[(4-cyanophenyl)(3-methyl-3H-imidazol-4-ylmethyl)amino]cyclopentyl}]-1-methyl-1H-imidazole-4-sulfonamide], the IC50 was > 5000 nM in assay [1] and 2400 nM in assay [2].

Take `Cc1ccccc1CN([C@@H]1CCC[C@@H]1N(Cc1cncn1C)c1ccc(C#N)cc1)S(=O)(=O)c1cn(C)cn1` (racemic) [6b, (±)-[N-(2-Methylbenzyl)-N-{cis-2-[(4-cyanophenyl)(3-methyl-3H-imidazol-4-ylmethyl)amino]cyclopentyl}]-1-methyl-1H-imidazole-4-sulfonamide]: the IC50 in assay [1] and in assay [2] was 2800 nM in each case.

For `Cn1cnc(S(=O)(=O)N(Cc2ccsc2)[C@@H]2CCC[C@@H]2N(Cc2cncn2C)c2ccc(C#N)cc2)c1` (racemic) [6c, (±)-[N-(Thiophen-3-ylmethyl)-N-{cis-2-[(4-cyanophenyl)(3-methyl-3H-imidazol-4-ylmethyl)amino]cyclopentyl}]-1-methyl-1H-imidazole-4-sulfonamide], the IC50 in assay [1] was > 5000 nM; in assay [2] it was 4200 nM.

For `Cn1cnc(S(=O)(=O)N(CC2CCN(c3ncccn3)CC2)[C@@H]2CCC[C@@H]2N(Cc2cncn2C)c2ccc(C#N)cc2)c1` (racemic) [6e, (±)-[N-{N-(2-Pyrimidinyl)-piperidin-4-ylmethyl}-N-{cis-2-[(4-cyanophenyl)(3-methyl-3H-imidazol-4-ylmethyl)amino]cyclopentyl}]-1-methyl-1H-imidazole-4-sulfonamide], the IC50 in assay [1] stood at 3000 nM; in assay [2], 2500 nM.

For the compound `Cn1cnc(S(=O)(=O)N(Cc2ccccc2)[C@H]2CCC[C@@H]2N(Cc2cncn2C)c2ccc(C#N)cc2)c1` (racemic) [7a, (±)-[N-Benzyl-N-{trans-2-[(4-cyanophenyl)(3-methyl-3H-imidazol-4-ylmethyl)amino]cyclopentyl}]-1-methyl-1H-imidazole-4-sulfonamide], the IC50 in assay [1] stood at 3100 nM.

As to `Cc1ccccc1CN([C@H]1CCC[C@@H]1N(Cc1cncn1C)c1ccc(C#N)cc1)S(=O)(=O)c1cn(C)cn1` (racemic) [7b, (±)-[N-(2-Methylbenzyl)-N-{trans-2-[(4-cyanophenyl)(3-methyl-3H-imidazol-4-ylmethyl)amino]cyclopentyl}]-1-methyl-1H-imidazole-4-sulfonamide], the values for the IC50 in assay [1] and in assay [2] were 3000 nM and 3200 nM, respectively.

Turning to `Cn1cnc(S(=O)(=O)N(Cc2ccsc2)[C@H]2CCC[C@@H]2N(Cc2cncn2C)c2ccc(C#N)cc2)c1` (racemic) [7c, (±)-[N-(Thiophen-3-ylmethyl)-N-{trans-2-[(4-cyanophenyl)(3-methyl-3H-imidazol-4-ylmethyl)amino]cyclopentyl}]-1-methyl-1H-imidazole-4-sulfonamide], the IC50 in assay [1] and in assay [2] was 2700 nM each time.

Turning to `Cn1cnc(S(=O)(=O)N(CC2CCN(c3ncccn3)CC2)[C@H]2CCC[C@@H]2N(Cc2cncn2C)c2ccc(C#N)cc2)c1` (racemic) [7e, (±)-[N-{N-(2-Pyrimidinyl)-piperidin-4-ylmethyl}-N-{trans-2-[(4-cyanophenyl)(3-methyl-3H-imidazol-4-ylmethyl)amino]cyclopentyl}]-1-methyl-1H-imidazole-4-sulfonamide], the IC50 was 2600 nM in assay [1] and 750 nM in assay [2].

Take `Cn1cnc(S(=O)(=O)N(Cc2ccccc2)[C@H]2CC[C@@H](N(Cc3cncn3C)c3ccc(C#N)cc3)C2)c1` (racemic) [8a, (±)-[N-Benzyl-N-{cis-3-[(4-cyanophenyl)(3-methyl-3H-imidazol-4-ylmethyl)amino]cyclopentyl}]-1-methyl-1H-imidazole-4-sulfonamide]: the IC50 in assay [1] amounted to 700 nM; in assay [2], 800 nM.

Regarding `Cc1ccccc1CN([C@H]1CC[C@@H](N(Cc2cncn2C)c2ccc(C#N)cc2)C1)S(=O)(=O)c1cn(C)cn1` (racemic) [8b, (±)-[N-(2-Methylbenzyl)-N-{cis-3-[(4-cyanophenyl)(3-methyl-3H-imidazol-4-ylmethyl)amino]cyclopentyl}]-1-methyl-1H-imidazole-4-sulfonamide], the IC50 in assay [1] was found to be 2400 nM; in assay [2], 2600 nM.

For `Cn1cnc(S(=O)(=O)N(Cc2ccsc2)[C@H]2CC[C@@H](N(Cc3cncn3C)c3ccc(C#N)cc3)C2)c1` (racemic) [8c, (±)-[N-(Thiophen-3-ylmethyl)-N-{cis-3-[(4-cyanophenyl)(3-methyl-3H-imidazol-4-ylmethyl)amino]cyclopentyl}]-1-methyl-1H-imidazole-4-sulfonamide], the IC50 in assay [1] was 2400 nM; in assay [2], 2500 nM.

In the case of `Cn1cnc(S(=O)(=O)N(CC2CCN(C(=O)OC(C)(C)C)CC2)[C@H]2CC[C@@H](N(Cc3cncn3C)c3ccc(C#N)cc3)C2)c1` (racemic) [8d, (±)-[N-(N-tert-Butoxycarbonylpiperidin-4-ylmethyl)-N-{cis-3-[(4-cyanophenyl)-(3-methyl-3H-imidazol-4-ylmethyl)amino]cyclopentyl}]-1-methyl-1H-imidazole-4-sulfonamide], the IC50 in assay [1] was 300 nM.

On to `Cn1cnc(S(=O)(=O)N(CC2CCN(c3ncccn3)CC2)[C@H]2CC[C@@H](N(Cc3cncn3C)c3ccc(C#N)cc3)C2)c1` (racemic) [8e, (±)-[N-{N-(2-Pyrimidinyl)-piperidin-4-ylmethyl}-N-{cis-3-[(4-cyanophenyl)(3-methyl-3H-imidazol-4-ylmethyl)amino]cyclopentyl}]-1-methyl-1H-imidazole-4-sulfonamide], for which the IC50 was determined as 600 nM in assay [1] and 720 nM in assay [2].

On to `Cn1cnc(S(=O)(=O)N(Cc2ccccc2)[C@@H]2CC[C@@H](N(Cc3cncn3C)c3ccc(C#N)cc3)C2)c1` (racemic) [9a, (±)-[N-Benzyl-N-{trans-3-[(4-cyanophenyl)(3-methyl-3H-imidazol-4-ylmethyl)amino]cyclopentyl}]-1-methyl-1H-imidazole-4-sulfonamide], for which the IC50 in assay [1] turned out to be 340 nM.

For the compound `Cc1ccccc1CN([C@@H]1CC[C@@H](N(Cc2cncn2C)c2ccc(C#N)cc2)C1)S(=O)(=O)c1cn(C)cn1` (racemic) [9b, (±)-[N-(2-Methylbenzyl)-N-{trans-3-[(4-cyanophenyl)(3-methyl-3H-imidazol-4-ylmethyl)amino]cyclopentyl}]-1-methyl-1H-imidazole-4-sulfonamide], the values for the IC50 in assay [1] and in assay [2] were 2400 nM and 2200 nM, respectively.

On to `Cn1cnc(S(=O)(=O)N(Cc2ccsc2)[C@@H]2CC[C@@H](N(Cc3cncn3C)c3ccc(C#N)cc3)C2)c1` (racemic) [9c, (±)-[N-(Thiophen-3-ylmethyl)-N-{trans-3-[(4-cyanophenyl)(3-methyl-3H-imidazol-4-ylmethyl)amino]cyclopentyl}]-1-methyl-1H-imidazole-4-sulfonamide], for which the results for the IC50 in assay [1] and in assay [2] were 1500 nM and 1200 nM, respectively.

Take `Cn1cnc(S(=O)(=O)N(CC2CCN(C(=O)OC(C)(C)C)CC2)[C@@H]2CC[C@@H](N(Cc3cncn3C)c3ccc(C#N)cc3)C2)c1` (racemic) [9d, (±)-[N-(N-tert-Butoxycarbonylpiperidin-4-ylmethyl)-N-{trans-3-[(4-cyanophenyl)(3-methyl-3H-imidazol-4-ylmethyl)amino]cyclopentyl}]-1-methyl-1H-imidazole-4-sulfonamide]: the IC50 was 310 nM in assay [1] and 80 nM in assay [2].

For the compound `Cn1cnc(S(=O)(=O)N(CC2CCN(c3ncccn3)CC2)[C@@H]2CC[C@@H](N(Cc3cncn3C)c3ccc(C#N)cc3)C2)c1` (racemic) [9e, (±)-[N-{N-(2-Pyrimidinyl)-piperidin-4-ylmethyl}-N-{trans-3-[(4-cyanophenyl)(3-methyl-3H-imidazol-4-ylmethyl)amino]cyclopentyl}]-1-methyl-1H-imidazole-4-sulfonamide], the IC50 in assay [1] turned out to be 2600 nM; in assay [2], 1500 nM.

Regarding `Cn1cnc(S(=O)(=O)N(CCCN(Cc2cncn2C)c2ccc(C#N)cc2)Cc2ccccc2)c1` [2a, [N-Benzyl-N-3-{(4-cyanophenyl)(3-methyl-3H-imidazol-4-ylmethyl)amino}propyl]-1-methyl-1H-imidazole-4-sulfonamide], in assay [1], the IC50 turned out to be 3100 nM.

On to `Cc1ccccc1CN(CCCN(Cc1cncn1C)c1ccc(C#N)cc1)S(=O)(=O)c1cn(C)cn1` [2b, [N-(2-Methylbenzyl)-N-3-{(4-cyanophenyl)(3-methyl-3H-imidazol-4-ylmethyl)amino}propyl]-1-methyl-1H-imidazole-4-sulfonamide], for which the IC50 in assay [1] and in assay [2] was 2900 nM each time.

Turning to `Cn1cnc(S(=O)(=O)N(CCCN(Cc2cncn2C)c2ccc(C#N)cc2)Cc2ccsc2)c1` [2c, [N-(Thiophen-3-ylmethyl)-N-3-{(4-cyanophenyl)(3-methyl-3H-imidazol-4-ylmethyl)amino}propyl]-1-methyl-1H-imidazole-4-sulfonamide], the IC50 in assay [1] came out at 2800 nM; in assay [2], 2200 nM.

As for `Cn1cnc(S(=O)(=O)N(CCCN(Cc2cncn2C)c2ccc(C#N)cc2)CC2CCN(c3ncccn3)CC2)c1` [2e, [N-{N-(2-Pyrimidinyl)-piperidin-4-ylmethyl}-N-3-{(4-cyanophenyl)(3-methyl-3H-imidazol-4-ylmethyl)amino}propyl]-1-methyl-1H-imidazole-4-sulfonamide], the IC50 in assay [1] came out at 1300 nM.

As for `Cn1cnc(S(=O)(=O)N(Cc2ccccc2)[C@H]2CC[C@H](N(Cc3cncn3C)c3ccc(C#N)cc3)CC2)c1` [11a, (±)-[N-Benzyl-N-{trans-4-[(4-cyanophenyl)(3-methyl-3H-imidazol-4-ylmethyl)amino]cyclohexyl}]-1-methyl-1H-imidazole-4-sulfonamide], the IC50 in assay [2] was found to be 1800 nM.
